Biofilm kill mix = clotrimazole potentiators killing C. albicans biofilm, primary screen, 4-compound mixtures; C. albicans biofilm persisters + clotrimazole, fluorescence viability; primary screen in compound mixtures of four per well; inhibition, % at 7.6 µM; hit rate 0.02% among 120,000;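 active = inhibition above 30.3% in the primary screen of four-compound pools, then above 30% when the compound was retested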;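 note: compounds exposed to preformed 24 h biofilms for 48 h; 0% = untreated biofilm control and 100% = clotrimazole plus chlorhexidine kill blank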
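Test system: C. albicans CAF4-2 wild-type biofilms; buffer or medium: RPMI/MOPS medium, pH 7.0; schedule: 24 h biofilm formation, then 48 h compound exposure, 37 °C; detection: Alamar Blue fluorescence; measure: percent inhibition of biofilm viability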
14-3-3 Bad inh = inhibitors of 14-3-3 zeta/Bad binding, primary screen, biochemical, TR-FRET, bovine 14-3-3 zeta. inhibition, % at 21.7 µM. hit rate 0.71% among 220,000. TR-FRET 14-3-3zeta/Dy647-pBad peptide displacement, 1 h. 14-3-3 protein zeta/delta (Bos taurus), P63103;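 active = inhibition above about 70%, limit read from the data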;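 note: 0% = full 14-3-3 plus peptide FRET controls and 100% = background without 14-3-3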
Hck-Nef inh = inhibitors of Nef-activated human Hck kinase, primary screen, biochemical, Z-Lyte FRET, 384-well, Hck-YEEI; Recombinant Hck-YEEI plus Nef, Z-Lyte FRET kinase assay; inhibition, % at 20 µM; hit rate 0.68% among 220,000; AID 463187, 2010;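 active = Hck-Nef kinase inhibition above about 50%, limit read from the data; inactive = inhibition below that limit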;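 note: 0% = DMSO with Hck plus Nef and 100% = Hck alone without Nef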
Target sequence (P08631 whole entry, looked up): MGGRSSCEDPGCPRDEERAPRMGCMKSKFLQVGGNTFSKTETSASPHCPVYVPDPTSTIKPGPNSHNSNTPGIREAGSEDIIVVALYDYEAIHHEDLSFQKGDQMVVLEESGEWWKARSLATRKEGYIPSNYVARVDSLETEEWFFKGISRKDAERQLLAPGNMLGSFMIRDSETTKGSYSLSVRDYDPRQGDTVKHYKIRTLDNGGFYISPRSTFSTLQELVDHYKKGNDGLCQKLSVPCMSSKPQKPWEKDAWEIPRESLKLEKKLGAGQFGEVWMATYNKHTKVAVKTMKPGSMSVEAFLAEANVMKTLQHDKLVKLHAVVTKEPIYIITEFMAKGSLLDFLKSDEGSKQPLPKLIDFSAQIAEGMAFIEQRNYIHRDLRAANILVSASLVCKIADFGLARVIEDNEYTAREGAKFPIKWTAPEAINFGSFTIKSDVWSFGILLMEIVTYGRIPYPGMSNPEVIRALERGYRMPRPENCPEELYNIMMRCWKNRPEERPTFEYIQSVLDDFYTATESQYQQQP
Mcl-1 Bim block = inhibitors of Bim peptide binding to Mcl-1, primary screen, biochemical, bead-based flow cytometry, multiplex; Induced myeloid leukemia cell differentiation protein Mcl-1 (Homo sapiens), Q07820; inhibition, % at 10 µM; Bim peptide-Mcl-1 binding; hit rate 0.1% among 190,000; in the data active = inhibition above about 40%;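 note: 0% = no compound tracer wells and 100% = peptide blocker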
Mcl1-Noxa inh = Mcl-1/Noxa binding inhibitors, primary screen, biochemical, TR-FRET, 1536-well; AID 1022, 2008; hit rate 1.5% among 220,000; Induced myeloid leukemia cell differentiation protein Mcl-1 (Homo sapiens), Q07820; inhibition, % at 21.7 µM; TR-FRET Mcl-1/Noxa peptide binding, 2 h;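 active = compounds that cut the protein-peptide binding signal by more than 50% relative to plate controls in a single-dose test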;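 note: His-tagged Mcl-1 with rhodamine Noxa BH3 peptide and terbium anti-His antibody; 0% = Mcl-1 plus Noxa peptide wells and 100% = peptide-only wells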
Mcl1-Bid inh = Mcl-1/Bid binding inhibitors, primary screen, biochemical, TR-FRET, 1536-well; Induced myeloid leukemia cell differentiation protein Mcl-1 (Homo sapiens), Q07820; TR-FRET Mcl-1/Bid-Dy647 peptide binding; inhibition, % at 21.7 µM; hit rate 0.97% among 220,000; AID 1021, 2008;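 active = compounds that cut the binding signal by more than half at the single screening dose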;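 note: His-tagged Mcl-1 with europium anti-His antibody binding Bid BH3 peptide; 0% = Mcl-1 plus peptide wells and 100% = peptide-only wells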
* = called active by the depositor; / = not tested or not shown; + = active, no number; [ ] = another dose, or the depositor's remark. Only some compounds are listed: those with a hit (about 3.2% of all), similar ones and a draw of the others.

SMILES	Biofilm kill mix	14-3-3 Bad inh	Hck-Nef inh	Mcl-1 Bim block	Mcl1-Noxa inh	Mcl1-Bid inh
Cc1ccc(-c2cc(C(=O)N3CCN(c4ncccn4)CC3)c3cc(Br)ccc3n2)o1	24.1	-6.1	17.3	4.0	79.0*	20.8
N#CC1=C(N)N(c2ccc(F)cc2)C2=C(C1c1ccc(O)cc1)S(=O)(=O)CC2 (stereo not drawn)	12.7	-2.5	41.8	21.0	89.5*	30.4
Nc1nc(NC(=O)c2cccs2)nn1-c1ccccc1	/	82.5*	-14.5	0.0	1.5	18.0
CCC1Oc2ccc(C)cc2N(CC(=O)N(Cc2cccnc2)Cc2ccc(C)o2)C1=O (stereo not drawn)	/	3.0	0.7	1.0	63.6*	70.5*
CCCCN(C(=O)CSc1nnc(-c2ccc(OC)cc2)n1CC)c1c(N)n(Cc2ccccc2)c(=O)[nH]c1=O	4.5	-18.9	1.9	-3.0	60.4*	-39.4
COC(=O)c1ccccc1Sc1ncnc2onc(C)c12	7.5	5.1	28.4	0.0	-2.9	6.4
CCCCOc1ccc(C(=O)N/C(=C\c2ccc([N+](=O)[O-])cc2)C(=O)OCc2ccco2)cc1	8.1	-11.1	0.2	58.0*	7.0	-7.5
CCOC(=O)CC1C(=O)NCCN1C(=O)Nc1ccc(Cl)cc1 (stereo not drawn)	/	73.3*[fluorescence artefact?]	-0.2	0.0	18.1	2.3
Cc1ccc(NC(=O)CCC(=O)N/N=C/c2cccs2)cc1	19.2	86.1*	1.1	0.0	3.9	-23.2
CCOC(=O)Nc1nnc(-c2cccc(OC)c2)s1	/	31.7	0.5	0.0	10.6	16.4
CC1CC(C)CN(S(=O)(=O)c2ccc(Oc3ccc([N+](=O)[O-])cc3)cc2)C1 (stereo not drawn)	14.0	-22.5	3.1	-7.0	13.1	-5.9
Cc1cc(C)nc(NCC(O)COc2ccccc2C)n1 (stereo not drawn)	/	9.0	2.1	-2.0	-13.4	100.7*
O=C(CN1CCOCC1)n1c2ccccc2c2ccccc21	/	75.0*	0.5	-5.0	-2.0	-16.5
Cc1noc(C)c1CN1C(=O)NC(Cc2ccccc2)(Cc2ccccc2)C1=O	/	-7.6	2.0	40.0*	13.5	3.9
Cc1cc(=O)oc2cc(NS(=O)(=O)c3ccc(F)cc3)ccc12	25.2	23.8	105.5*	/	18.1	20.3
CN1CCCNc2nc3ccccc3nc21	18.3	-1.1	13.3	/	18.1	-5.7
COc1cc(OC)c(OC)cc1CN1CCCC(C(=O)c2ccccc2SC)C1 (stereo not drawn)	11.3	1.1	0.7	-5.0	-10.8	-17.3
CCN1C(=O)/C(=C\c2nc3ccccc3c(=O)n2-c2ccccc2)c2ccccc21	16.3	78.4*[fluorescence artefact?]	3.7	-5.0	27.4	45.1
O=C1N=c2ccccc2=C1c1sc(=S)n(-c2ccc(O)cc2)c1O	13.7	20.7	10.9	/	70.0*	21.0
COc1ccc2[nH]c3nc(SCC(=O)NNC(=O)c4ccc(OC)c(OC)c4)nnc3c2c1	/	-5.6	3.6	0.0	-7.0	-16.1
Cc1nc2nc(-c3cccs3)cn2nc1C	/	-0.6	-7.9	0.0	61.6*	-27.4
O=[N+]([O-])/C(C(Cl)=C(Cl)Cl)=C(/Sc1ccccc1)N1CCCCC1	9.2	-3.0	7.6	/	-0.4	-10.9
COc1ccc(CN=C2NN=C(c3ccc(Cl)cc3)CS2)cc1	6.6	0.3	15.8	-1.0	57.6*	-13.2
CN1C(=O)C(O)(CC(=O)/C=C/c2ccco2)c2cc(Br)ccc21 (stereo not drawn)	2.2	83.2*	0.7	9.0	9.5	-42.6
O=c1cc(-c2ccc([N+](=O)[O-])cc2)nc2cc(-c3ccc(F)cc3)[nH]n12	14.1	1.0	1.4	0.0	64.6*	-46.4
COc1cc(C(=O)NCC(=O)N/N=C/c2ccccn2)cc(OC)c1OC	9.1	-19.2	23.5	-1.0	-8.7	63.0*
O=C(COC(=O)c1ccc2ccccc2c1)NCCCc1ccccc1	14.1	-0.3	1.1	-2.0	4.8	81.0*
Cc1ccc(C)n1-c1nccc(-c2ccco2)n1	8.7	-11.7	0.4	0.0	2.6	-26.5
CCOC(=O)C1=C(C)N(c2ccccc2)C(=O)/C1=C\c1ccc(O)c(OC)c1	13.9	25.8	-46.7	/	31.6	-75.7
CC(/C=N/NC(=O)CNc1n[nH]c(=O)[nH]c1=O)c1ccccc1 (stereo not drawn)	13.7	1.2	8.1	/	15.4	-4.8
